Measured values reported in ChEMBL document CHEMBL4513216, “Probing the Open Global Health Chemical Diversity Library for Multistage-Active Starting Points for Next-Generation Antimalarials” (ACS Infect Dis, 2020).

test: Toxicity liver stage against HepG2, at 10uM; format: cell-based; design: test concentration 10 uM, cell line HepG2-A16-CD81EGFP; settings: human, HepG2-A16-CD81EGFP cells; read-out: INHIBITION
Outline: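 Uninfected HepG2-A16-CD81EGFP cells, 3 × 10^3 per well, 1536-well, plated on prespotted compound at 10 μM final, parasite-free screening media added to match infected plates; puromycin 10 μM positive, DMSO 0.5% negative; run in parallel with 48 h PbLuc assay at 37 °C, 5% CO2; viability by CellTiter-Glo luminescence, normalized to controls.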

| SMILES | cytotoxicity at 10 µM [%] |
| --- | --- |
| Cc1cc(N2CCCCC2)nc(N(CCO)CCO)c1C#N | -7.32 |
| CCN1CC2(CC1=O)CN(C(=O)N(C)C)CCN(S(C)(=O)=O)C2 (stereo unspecified) | -0.757 |
| CN(C)CCN1CCO[C@H]2CN(C(=O)C3CCOCC3)C[C@H]21 | 1.58 |
| CS(=O)(=O)N1CCO[C@@H]2CCN(C(=O)c3cccs3)CC[C@H]21 | -2.35 |
| CNC(=O)[C@@H]1COC[C@H]2CN(C(=O)c3ccc(C)c(F)c3)C[C@H]21 | 0.165 |
| Cc1noc(C)c1CN1CC2(CCN(C(=O)c3ccoc3C)C2)CC1=O (stereo unspecified) | 7.78 |
| c1cc(N2CCC3(COCc4cnc(NCC5CC5)nc43)C2)ncn1 (stereo unspecified) | 6.27 |
| Cn1cccc1C(=O)N1C[C@@H]2COC[C@]2(CNS(C)(=O)=O)C1 | 4.38 |
| CN(Cc1cn2c(n1)CN(C(=O)N(C)C)CC2)Cc1ccco1 | 4.44 |
| CCn1nc(C)cc1NC(=O)CCn1nc(C)c(Br)c1C | 10.8 |
| O=C(O)CCn1nc(C(F)(F)F)c(Cl)c1C1CC1 | 8.63 |
| Cc1ccc(Cn2nc(C)c3c(C(=O)O)c(Cl)c(C4CC4)nc32)cc1 | 6.75 |
| O=C(NCCCO)c1nnsc1-c1ccc(Cl)cc1 | 4.62 |
| CCOCCCNC(=O)c1cc(C(C)C)nc(N2CCCCCC2)n1 | 8.53 |
| Cc1nc(NCc2ccc(C)o2)cc(C(=O)N2CCOCC2)n1 | -2.03 |
| CSCc1cccc(S(=O)(=O)NCCCn2ccnc2)c1 | 4.51 |
| Nc1ncc(-c2ccc(Cl)cc2)c(C2CCCNC2)n1 (stereo unspecified) | -7.64 |
| COCCNc1ncc(-c2onc(C)c2C)c(-c2ccco2)n1 | 5.92 |
| O=C(N[C@@H]1CCC[C@@H](N2CCCC2)[C@@H]1O)c1cnn2cccnc12 | 10.6 |
| Cc1cnc(C(=O)N2Cc3cc(Cl)ccc3OC3(CCOCC3)C2)cn1 | -37.9 |
| CN(C)c1cncc(C2CCN(CC(N)=O)CC2)n1 | 3.07 |
| Cc1ncc(CN2CCc3c(nc(-c4ccccn4)[nH]c3=O)C2)n1C | -30.1 |
| Cc1nc(COc2nc(C(C)C)no2)cs1 | 11.5 |

| SMILES | cytotoxicity at 10 µM [%] |
| --- | --- |
| NC(=O)CN1CCC(NC(=O)COCCOc2ccccc2)CC1 | -9.46 |
| COc1ccc(C2CCCN2c2cnccn2)c(OC)c1 (stereo unspecified) | 3.72 |
| O=S(=O)(N1CCN(CC2CC2)CC1)N1CCCC1c1ccco1 (stereo unspecified) | 1.24 |
| Cc1noc(C)c1C(C)NC(=O)N1CCN(c2cccs2)CC1 (stereo unspecified) | 6.43 |
| CCNC(=O)NC(c1ccc(C)cc1)c1cccc(S(C)(=O)=O)c1 (stereo unspecified) | -5.82 |
| CCOc1cccc(CNc2cncc(-n3cccn3)n2)c1 | -0.363 |
| CC(=O)N(Cc1ncc(C)o1)C1CCN(Cc2cccnc2)C1 (stereo unspecified) | 15.3 |
| CN(C(=O)c1ccc(Cl)cn1)c1ccccc1S(C)(=O)=O | -7.17 |
| C=C(C)CNC1CCCN(Cc2noc(C3CC3)n2)C1 (stereo unspecified) | -4.56 |
| CCN(C)S(=O)(=O)NCC(C)(O)c1ccsc1 (stereo unspecified) | 1.83 |
| O=C(NC1CC1)c1cc(NC(=O)N2CCCC2)ccc1Cl | 3.31 |
| CC(=O)N1CCN(CCNS(=O)(=O)c2c(F)cccc2F)CC1 | -1.14 |
| CCc1noc(CN(CCC2CCCCC2)CC(N)=O)n1 | 5.76 |
| Cn1ncc2c(=O)[nH]c(CN3CCCc4cc(F)ccc43)nc21 | -8.23 |
| COCC(=O)Nc1ccc(Sc2nncn2C)c(Cl)c1 | -5.48 |
| CCc1nc(C2CCCN(c3ncc(Br)cn3)C2)no1 (stereo unspecified) | 1.47 |
| COCCn1cc(NCc2c[nH]nc2-c2ccc(OC)cc2)cn1 | 6.05 |
| CC(C)(C)OC(=O)N1CCCN1C(=O)c1cccc(F)c1F | -10.3 |
| Cc1noc(C)c1CNc1c(N2CCCC2)cccc1N1CCCC1 | 6.17 |
| CCCn1nnnc1CN(c1ccc(N2CCOCC2)cc1)C(C)C | 6.8 |
| CC(C)c1csc(C2CCCN(C(=O)c3ncccn3)C2)n1 (stereo unspecified) | 6.3 |
| CCCn1c(C)cc(C(=O)CN2C(=O)c3ccccc3CS2(=O)=O)c1C | -1.94 |
| O=C(Nc1ccc(CCN2CCC(O)CC2)cc1)Nc1cccnc1 | -7.15 |

| SMILES | cytotoxicity at 10 µM [%] |
| --- | --- |
| Cc1cc(-c2nnn(CCNS(C)(=O)=O)n2)ccc1F | -9.09 |
| CC(C)CCN1Cc2c(C(=O)O)ncn2-c2ccccc2S1(=O)=O | 6.72 |
| Cc1ccc(C(=O)N2CC[C@@H]3[C@H]2CCC(=O)N3c2ccccc2)o1 | -3.89 |
| COc1cc(-c2cnnc(NCC3CC3)n2)cc(OC)c1OC | 8.11 |
| Cc1ccc(CSc2nc(N)cc(NCCC(N)=O)n2)cc1 | 0.375 |
| CN(CCCSc1ccccc1)C(=O)Cn1ncc(N(C)C)cc1=O | 0.0227 |
| CC(C)Cc1nc(CN2CC(=O)N(C)c3ccccc3C2=O)no1 | -6.7 |
| CC(C)CCN(C)C(=O)c1cc(CN2CCC(O)CC2)on1 | 1.06 |
| O=C(O)C1(Oc2ccc3c(c2)OCO3)CCN(C2CCOCC2)CC1 | -13.3 |
| Cc1cccc(-n2ncc3c2CCCC3NCc2cccc(O)c2)c1C (stereo unspecified) | 3.11 |
| CCC[C@@H]1CN(C(=O)c2ccccc2-c2ccccc2)C[C@H]1N(C)C | 2.16 |
| CN1CCc2[nH]cnc2C12CCN(C(=O)CCc1cccs1)CC2 | -1.19 |
| COCC[C@]1(O)CCN(S(=O)(=O)c2ccc(C)cc2OC)C[C@H]1C | 11.4 |
| NC(=O)c1cccnc1N1CCN(c2ncnc3c2CCNC3)CC1 | -3.03 |
| CN(C)S(=O)(=O)NCc1cccnc1Oc1ccc(F)cc1F | 8.49 |
| CCNc1nc(C)c(C(=O)N(C)Cc2noc(C)n2)s1 | 2.43 |
| Cc1ccc2nc(CNCCCN3CCCC3=O)cc(O)c2c1 | -1.14 |
| COCCN(C)CCN1CC2(CCN(C(=O)C3CCOC3)CC2)OC1=O (stereo unspecified) | -21.8 |
| CN(C)c1ccccc1C(=O)N1C[C@@H](CN2CCCCC2)[C@@H](CO)C1 | -12.1 |
| CCc1nc(C)c([C@H]2CN(C)C[C@@H]2C(=O)NCCc2cnccn2)[nH]1 | -9.52 |
| N#Cc1ccccc1C(=O)N1CCC2(CC(=O)NC2=O)C1 (stereo unspecified) | -19.6 |
| COc1ccccc1Oc1ncccc1CNC(=O)[C@@H](C)NC(C)=O | -2.61 |
| Cc1occc1C(=O)N1CCC2(CCCN(CC3CCC3)C2=O)C1 (stereo unspecified) | -5.47 |

| SMILES | cytotoxicity at 10 µM [%] |
| --- | --- |
| CCCNC(=O)c1ccc2c(c1)C(=O)N(CC(C)C)C2=O | -10.2 |
| CC(C)N1CCC(Cc2cnc(-c3cccc(C(=O)O)c3)cn2)C1 (stereo unspecified) | -2.27 |
| CC1CN(Cc2ccccn2)CCN1c1ccc2nncn2n1 (stereo unspecified) | -1.07 |
| CCc1ncncc1C(=O)N1CCN(Cc2ccsc2)CC1 | 0.956 |
| Cc1nc(CC(=O)N2CCCC(n3ccnc3C(C)C)C2)cs1 (stereo unspecified) | -0.354 |
| Cc1ccccc1C(C)NC(=O)CSCC#N (stereo unspecified) | -10.2 |
| Cc1nc2ccnn2c(C)c1CCC(=O)N1CCSCC1 | -4.24 |
| CC(=O)NC1CCCN(C(=O)NCc2cc[nH]n2)C1 (stereo unspecified) | -11.5 |
| CCc1nc2n(n1)CC(NCc1cnc(-c3ccccc3)nc1)CC2 (stereo unspecified) | 0.702 |
| CCc1nc2n(n1)CC(NCc1noc(-c3ccc(C)cc3)n1)CC2 (stereo unspecified) | -4.26 |
| CC(NC(=O)NCC1(c2ccc(F)cc2)CC1)c1nncn1C (stereo unspecified) | -4.75 |
| CCNc1cc2c(nn1)CCN(C(=O)C(C)c1c(C)noc1C)C2 (stereo unspecified) | -4.05 |
| O=C(CCn1nc(-c2cccs2)oc1=O)Nc1cccc(F)c1 | -5.21 |
| CC(C)c1ncncc1C(=O)N1CCN(Cc2cccnc2)CC1 | -5.85 |
| c1cnnc(N2CCCC2CNCc2nc(-c3cccs3)no2)c1 (stereo unspecified) | -7.69 |
| Cc1ccsc1CNC1CCCN(Cc2noc(C3CC3)n2)C1 (stereo unspecified) | -4.98 |
| CCn1cc(NC(=O)NCC(C)N2CCCC2)cn1 (stereo unspecified) | -9.89 |
| CCOc1ncccc1CNC(=O)NC(C)Cn1cccn1 (stereo unspecified) | -15.7 |
| O=C(CN1CCN(C(=O)c2sccc2C2CC2)CC1)NC1CC1 | -3.75 |
| Cc1cnn(CC2CCCN2C(=O)Cc2c(C)nc(C)[nH]c2=O)c1 (stereo unspecified) | -3.63 |
| O=C(O)c1cc(S(=O)(=O)Nc2ccccc2)cc2c1OCCO2 | -9.26 |
| O=C(CCc1cccs1)N1CCCC(n2ccnc2)C1 (stereo unspecified) | -1.13 |
| CC(C)n1ccc(C(=O)N2CCCC(n3cncn3)C2)n1 (stereo unspecified) | -0.312 |

| SMILES | cytotoxicity at 10 µM [%] |
| --- | --- |
| Cc1cc(C)c(CNC(=O)N2CCOC(c3ccccc3)C2)c(=O)[nH]1 (stereo unspecified) | 0.0687 |
| Cc1cc(C)n(C2CCCN(C(=O)c3cn4cccnc4n3)C2)n1 (stereo unspecified) | -4.62 |
| CC(=O)Nc1nc(C(=O)N2CCCC(n3ccnc3)C2)cs1 (stereo unspecified) | -3.44 |
| Cc1cnn(CCNCc2ccc(C#N)cc2F)c1 | -2.73 |
| CN(CC1CCCO1)C1CCN(CCc2ccccn2)CC1 (stereo unspecified) | -5.6 |
| c1cnnc(N2CCCC(NCc3nnc(-c4ccco4)o3)C2)c1 (stereo unspecified) | -0.986 |
| COc1ncccc1CNC(=O)c1cccc(C)n1 | -1.58 |
| Cc1ccc(Cl)cc1N1CCC(CNC(=O)CCn2ccnc2)C1 (stereo unspecified) | -9.7 |
| CC(Cn1ccnc1)NC(=O)N1CCN(Cc2cccnc2)CC1 (stereo unspecified) | 4.31 |
| Cc1nc(C2CCCN(C(=O)Cn3ccccc3=O)C2)no1 (stereo unspecified) | -9.37 |
| Cn1nc2c(cc1=O)CN(Cc1coc(-c3cccs3)n1)CC2 | -11.1 |
| c1ccc(OC[C@]23COC[C@H]2CN(c2ncccn2)C3)nc1 | -14.1 |
| CN(C)CCOC1CC2(CCN(c3cnccn3)CC2)c2ccccc21 (stereo unspecified) | -2.69 |
| Cc1ccc(N2CC3(COCCN(Cc4cnn(C)c4)C3)OCC2=O)s1 (stereo unspecified) | -5.18 |
| CC(C)CN1CC[C@@H]2[C@@H]1CCN2C(=O)N1CCCC1 | -1 |
| COc1ccc(CN2C[C@@H](N(C)Cc3ccco3)[C@H]3OCCC[C@H]32)cc1 | 1.18 |
| CN(C)CC1CN(C(=O)Cc2ccccc2)Cc2nccn2C1 (stereo unspecified) | -115 |
| CN(C)CC1CN(Cc2ccsc2)Cc2nccn2C1 (stereo unspecified) | 1.72 |
| O=C(NCc1ccccc1)[C@H]1C[C@H]2CN(S(=O)(=O)C3CC3)C[C@@H]1O2 | 1.59 |
